Tests used:
SF-539 = test: Cytotoxicity against human SF539 cells assessed as cell growth at 10 uM after 48 hrs by SRB assay relative to untreated control; assay type: functional; conditions: SF-539, 48 h, read-out: Activity
Outline: (§1)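 NCI-60 one-dose screen: each agent added at 10 µM, cultures incubated 48 h. Endpoint by sulforhodamine B protein-binding dye read spectrophotometrically; growth expressed as percent of untreated control cells.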

[1] = Cytotoxicity against human Hs578T cells assessed as cell growth at 10 uM after 48 hrs by SRB assay relative to untreated control; assay type: functional; conditions: Hs-578T, read-out: Activity
Outline: (§2)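 NCI-60 panel screen at a single concentration of 10 μM with 48 h incubation. Cell density measured by sulforhodamine B protein-binding dye and read spectrophotometrically. Growth expressed as percent of untreated control cells.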

CCRF-CEM = test: Cytotoxicity against human CCRF-CEM cells assessed as cell growth at 10 uM after 48 hrs by SRB assay relative to untreated control; assay type: functional; conditions: read-out: Activity; outline: as §2
MDA-MB-231 = test: Cytotoxicity against human MDA-MB-231 cells assessed as cell growth at 10 uM after 48 hrs by SRB assay relative to untreated control; assay type: functional; conditions: MDA-MB-231, 48 h, read-out: Activity; outline: as §1
HCT-116 = test: Cytotoxicity against human HCT116 cells assessed as cell growth at 10 uM after 48 hrs by SRB assay relative to untreated control; assay type: functional; conditions: HCT-116, 48 h, read-out: Activity; outline: as §2
OVCAR-8 = test: Cytotoxicity against human OVCAR8 cells assessed as cell growth at 10 uM after 48 hrs by SRB assay relative to untreated control; assay type: functional; conditions: OVCAR-8, 48 h, read-out: Activity; outline: as §1
HL-60(TB) = test: Cytotoxicity against human HL-60(TB) cells assessed as cell growth at 10 uM after 48 hrs by SRB assay relative to untreated control; assay type: functional; conditions: HL-60, 48 h, read-out: Activity
Outline: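 NCI-60 human tumour cell line panel; a single 10 µM concentration was added to the cultures and incubated 48 h. Endpoint was sulforhodamine B protein-binding dye read spectrophotometrically, with growth reported as percent of untreated control cells.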

SK-MEL-5 = test: Cytotoxicity against human SK-MEL-5 cells assessed as cell growth at 10 uM after 48 hrs by SRB assay relative to untreated control; assay type: functional; conditions: SK-MEL-5, 48 h, read-out: Activity
Outline: (§3)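 NCI-60 single-dose screen. Compounds were added to the cultures at 10 μM and incubated for 48 h. The end point was sulforhodamine B protein staining read spectrophotometrically. Growth is reported as percent of untreated control cells.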

SK-MEL-2 = test: Cytotoxicity against human SK-MEL-2 cells assessed as cell growth at 10 uM after 48 hrs by SRB assay relative to untreated control; assay type: functional; conditions: SK-MEL-2, 48 h, read-out: Activity; outline: as §1
ACHN = test: Cytotoxicity against human ACHN cells assessed as cell growth at 10 uM after 48 hrs by SRB assay relative to untreated control; assay type: functional; conditions: read-out: Activity; outline: as §2
IGROV-1 = test: Cytotoxicity against human IGROV1 cells assessed as cell growth at 10 uM after 48 hrs by SRB assay relative to untreated control; assay type: functional; conditions: IGROV-1, 48 h, read-out: Activity; outline: as §2
Ovis aries = species on record: Ovis aries; test: Inhibition of sheep brain tubulin polymerization at 100 uM after 40 mins by DAPI staining-based fluorescence assay
Outline: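 Microtubular protein was purified from sheep brain by two assembly/disassembly cycles (37 °C/0 °C) in MES buffer (100 mM MES pH 6.6, 1 mM EGTA, 0.5 mM MgCl₂). Compound in DMSO was added to 10 µM tubulin with 10 µM DAPI and incubated 40 min at RT. GTP (1 mM) was then added, and assembly was followed by DAPI fluorescence at 37 °C.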

SNB-75 = test: Cytotoxicity against human SNB75 cells assessed as cell growth at 10 uM after 48 hrs by SRB assay relative to untreated control; assay type: functional; conditions: SNB-75, 48 h, read-out: Activity; outline: as §3
MDA-MB-468 = test: Cytotoxicity against human MDA-MB-468 cells assessed as cell growth at 10 uM after 48 hrs by SRB assay relative to untreated control; assay type: functional; conditions: MDA-MB-468, 48 h, read-out: Activity; outline: as §1
MOLT-4 = test: Cytotoxicity against human MOLT4 cells assessed as cell growth at 10 uM after 48 hrs by SRB assay relative to untreated control; assay type: functional; conditions: MOLT-4, 48 h, read-out: Activity; outline: as §1
COLO 205 = test: Cytotoxicity against human COLO205 cells assessed as cell growth at 10 uM after 48 hrs by SRB assay relative to untreated control; assay type: functional; conditions: COLO 205, 48 h, read-out: Activity; outline: as §2
UACC-62 = test: Cytotoxicity against human UACC62 cells assessed as cell growth at 10 uM after 48 hrs by SRB assay relative to untreated control; assay type: functional; conditions: UACC-62, 48 h, read-out: Activity; outline: as §3
TK-10 = test: Cytotoxicity against human TK10 cells assessed as cell growth at 10 uM after 48 hrs by SRB assay relative to untreated control; assay type: functional; conditions: TK-10, 48 h, read-out: Activity; outline: as §3
A549 = test: Cytotoxicity against human A549 cells assessed as cell growth at 10 uM after 48 hrs by SRB assay relative to untreated control; assay type: functional; conditions: A549, 48 h, read-out: Activity; outline: as §2
HT-29 = test: Cytotoxicity against human HT-29 cells assessed as cell growth at 10 uM after 48 hrs by SRB assay relative to untreated control; assay type: functional; conditions: HT-29, 48 h, read-out: Activity; outline: as §2
CAKI-1 = test: Cytotoxicity against human Caki1 cells assessed as cell growth at 10 uM after 48 hrs by SRB assay relative to untreated control; assay type: functional; conditions: CAKI-1, 48 h, read-out: Activity; outline: as §2
RPMI-8226 = test: Cytotoxicity against human RPMI8226 cells assessed as cell growth at 10 uM after 48 hrs by SRB assay relative to untreated control; assay type: functional; conditions: RPMI-8226, 48 h, read-out: Activity; outline: as §1
SK-OV-3 = test: Cytotoxicity against human SKOV3 cells assessed as cell growth at 10 uM after 48 hrs by SRB assay relative to untreated control; assay type: functional; conditions: SK-OV-3, 48 h, read-out: Activity; outline: as §3
T47D = test: Cytotoxicity against human T47D cells assessed as cell growth at 10 uM after 48 hrs by SRB assay relative to untreated control; assay type: functional; conditions: read-out: Activity; outline: as §3
NCI-H322M = test: Cytotoxicity against human NCI-H322M cells assessed as cell growth at 10 uM after 48 hrs by SRB assay relative to untreated control; assay type: functional; conditions: read-out: Activity; outline: as §1
NCI-H23 = test: Cytotoxicity against human NCI-H23 cells assessed as cell growth at 10 uM after 48 hrs by SRB assay relative to untreated control; assay type: functional; conditions: NCI-H23, 48 h, read-out: Activity; outline: as §1
SNB-19 = test: Cytotoxicity against human SNB19 cells assessed as cell growth at 10 uM after 48 hrs by SRB assay relative to untreated control; assay type: functional; conditions: SNB-19, 48 h, read-out: Activity; outline: as §3
MCF7 = test: Cytotoxicity against human MCF7 cells assessed as cell growth at 10 uM after 48 hrs by SRB assay relative to untreated control; assay type: functional; conditions: MCF7, 48 h, read-out: Activity; outline: as §2
MDA-MB-435 = test: Cell cycle arrest in human MDA-MB-435 cells assessed as accumulation at subG1 phase at 5 uM after 48 hrs by propidium iodide staining-based FACS analysis (reference value: 0.1%); assay type: functional

SMILES	growth at 10 µM (SF-539)	growth at 10 µM [1]	growth at 10 µM (CCRF-CEM)	growth at 10 µM (MDA-MB-231)	growth at 10 µM (HCT-116)	growth at 10 µM (SK-MEL-5)	growth at 10 µM (SK-MEL-2)	growth at 10 µM (ACHN)	growth at 10 µM (IGROV-1)	inhibition (Ovis aries)	growth at 10 µM (SNB-75)	growth at 10 µM (MDA-MB-468)	growth at 10 µM (MOLT-4)	growth at 10 µM (COLO 205)	growth at 10 µM (UACC-62)	growth at 10 µM (TK-10)	growth at 10 µM (A549)	growth at 10 µM (HT-29)	growth at 10 µM (CAKI-1)	growth at 10 µM (RPMI-8226)	also measured
COc1ccc(C2=Nc3nc4ccccn4c3C(=O)[C@H](C)N2)cc1	97.3%	98.3%	91.7%	84.9%	95.9%	100%	83.4%	83.8%	89.3%	20%	81.9%	76.5%	84.4%	97.5%	94.3%	99.2%	106%	98.5%	93.5%	88.5%	growth at 10 µM (OVCAR-8): 97.4%; growth at 10 µM (HL-60(TB)): 90.6%; growth at 10 µM (SK-OV-3): 94.7%; growth at 10 µM (T47D): 97%; growth at 10 µM (NCI-H322M): 80.3%; growth at 10 µM (NCI-H23): 93.5%; growth at 10 µM (SNB-19): 99.1%; growth at 10 µM (MCF7): 72%
C[C@@H]1NC(c2ccc(Br)cc2)=Nc2nc3ccccn3c2C1=O	74.7%	71.3%	79.4%	52.7%	29.2%	31.9%	47.4%	69.2%	43.1%	8%	50.2%	-0.5%	57.5%	26.3%	49.2%	110%	54.7%	17.5%	44.1%	94%	growth at 10 µM (OVCAR-8): 72.5%; Activity (MDA-MB-435): 8.6%; growth at 10 µM (SK-OV-3): 72%; growth at 10 µM (T47D): 67.2%; growth at 10 µM (NCI-H322M): 74%; growth at 10 µM (NCI-H23): 53.7%; growth at 10 µM (SNB-19): 82.6%; growth at 10 µM (MCF7): 20.9%
C[C@@H]1NC(c2ccc(N(C)C)cc2)=Nc2nc3ccccn3c2C1=O	92.7%	83.3%	88.7%	78.9%	101%	95.4%	88.6%	85.3%	84.8%	55%	70%	72.3%	84.2%	94.2%	83.7%	86%	103%	101%	89.7%	84.9%	growth at 10 µM (OVCAR-8): 88.2%; growth at 10 µM (HL-60(TB)): 89.6%; growth at 10 µM (SK-OV-3): 91%; growth at 10 µM (T47D): 80.7%; growth at 10 µM (NCI-H322M): 69.2%; growth at 10 µM (NCI-H23): 79.8%; growth at 10 µM (SNB-19): 95.2%; growth at 10 µM (MCF7): 66%
C[C@H]1NC(c2ccc(Br)cc2)=Nc2nc3ccccn3c2C1=O	95.5%	86.5%	96.9%	74%	90.2%	94.2%	81.8%	94%	81.1%	26%	89.3%	102%	79.7%	106%	84%	98.3%	99.6%	104%	93.2%	91%	growth at 10 µM (OVCAR-8): 94.5%; growth at 10 µM (HL-60(TB)): 91.1%; growth at 10 µM (SK-OV-3): 97.8%; growth at 10 µM (T47D): 85%; growth at 10 µM (NCI-H322M): 86.1%; growth at 10 µM (NCI-H23): 90.7%; growth at 10 µM (SNB-19): 92.5%; growth at 10 µM (MCF7): 65.1%
C[C@@H]1NC(c2ccccc2)=Nc2nc3ccccn3c2C1=O	108%	93.8%	104%	89.8%	98.4%	99.2%	110%	97.5%	88.2%	7%	82.8%	99.9%	98.2%	109%	104%	135%	103%	113%	81.8%	85.7%	growth at 10 µM (HL-60(TB)): 135%; growth at 10 µM (SK-OV-3): 101%; growth at 10 µM (T47D): 92.8%; growth at 10 µM (NCI-H322M): 102%; growth at 10 µM (NCI-H23): 91.9%; growth at 10 µM (SNB-19): 106%; growth at 10 µM (MCF7): 67.2%
Cc1ccc(C2=Nc3nc4ccccn4c3C(=O)[C@H](C)N2)cc1	90%	94.8%	85.2%	79.7%	91.1%	81.7%	69.5%	81%	70.9%	16%	68%	91.1%	75.9%	80.4%	80.1%	96%	92.9%	82.8%	86.1%	88.6%	growth at 10 µM (OVCAR-8): 93.8%; growth at 10 µM (HL-60(TB)): 87.5%; growth at 10 µM (SK-OV-3): 90.2%; growth at 10 µM (T47D): 103%; growth at 10 µM (NCI-H322M): 81.7%; growth at 10 µM (NCI-H23): 85%; growth at 10 µM (SNB-19): 95.5%; growth at 10 µM (MCF7): 71.2%
